Test results from ChEMBL document CHEMBL1122752, “Nucleosides. 129. Synthesis of antiviral nucleosides: 5-alkenyl-1-(2-deoxy-2-fluoro-beta-D-arabinofuranosyl)uracils” (J Med Chem, 1984).

How the values were obtained:
Vero [1] = assay: In vitro antiviral activity was determined by plaque-reduction assay in HSV-2 (strain G) infected Vero cell monolayers; type: functional; conditions: Chlorocebus sabaeus, read-out: ED50 (the source's name)
How it was run: (§1)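 Vero cell monolayers infected with about 20–30 pfu per well (HSV-1 strain 2931 or HSV-2 strain G), 2 h incubation, then overlaid with maintenance medium containing various drug concentrations. Plaques counted after 2 days of development. ED50 (50% plaque reduction) calculated by linear regression. Values are the mean of three separate experiments run in parallel.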

Vero [2] = assay: In vitro antiviral activity was determined by plaque-reduction assay in HSV-1(strain 2931) infected Vero cell monolayers; type: functional; conditions: Chlorocebus sabaeus, read-out: ED50 (the source's name); how it was run: as §1
[3] = Cytotoxicity expressed as ID50 which is the concentration required for 50% growth inhibition of normal human lymphocytes.; conditions: read-out: ID50 (the source's name)
How it was run: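 Normal human lymphoblasts stimulated with PHA; drug concentration causing 50% inhibition of replication (ID50) determined; values are means of three separate experiments run in parallel.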

| Structure (SMILES) | EC50 (Vero [1]) [nM] | EC50 (Vero [2]) [nM] | GI50 [3] [nM] |
| --- | --- | --- | --- |
| O=c1[nH]c(=O)n([C@@H]2O[C@H](CO)[C@@H](O)[C@@H]2F)cc1/C=C/I | 17300 | 1100 | > 100000 |
| Nc1nc(=O)n([C@@H]2O[C@H](CO)[C@@H](O)[C@H]2F)cc1I | 14 | 24 | 8600 |
| CCc1cn([C@H]2O[C@@H](CO)[C@H](O)[C@@H]2F)c(=O)[nH]c1=O | 650 | 240 | > 100000 |
| O=c1[nH]c(=O)n([C@H]2O[C@@H](CO)[C@H](O)[C@@H]2F)cc1/C=C/Br | 13900 | 400 | > 100000 |
| O=c1[nH]c(=O)n([C@@H]2O[C@H](CO)[C@@H](O)[C@@H]2F)cc1/C=C/Cl | 6900 | 540 | > 100000 |
| C=Cc1cn([C@@H]2O[C@H](CO)[C@@H](O)[C@H]2F)c(=O)[nH]c1=O | 690 | 160 | > 100000 |
| O=c1[nH]c(=O)n([C@H]2C[C@H](O)[C@@H](CO)O2)cc1/C=C/Br [BRIVUDINE] | 13000 | 70 |  |
